# A selection: hits, their analogues and other compounds. The true share with any hit is near 5.1%.
# STAT1 act: STAT1 signaling activators, primary screen, cell-based, HTS, luciferase reporter | NIH 3T3 STAT1-luciferase reporter, IFN-gamma, luminescence; 100% = IFN-gamma alone, no compound | activation (% of control), % at 5.5 µM | 2.6% of 200,000 active;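 active = activation above the screen-wide mean activation plus 3 SD, cut at about 130% in these data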;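 note: raw ratio to IFN-gamma control signal so 100% means no change and 0% no light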
# STAT3 activator: IL-6 driven STAT3 reporter potentiators, primary screen, U3A cells, luciferase, luminescence, MLSCN library; IL-6 STAT3-luciferase reporter; 100% = signal with IL-6 EC80 alone; activation (% of control), % at 5.6 µM; 0.91% of 190,000 active; AID 871, 2007;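 active = activation above the screen-wide mean of compound activation plus 3 SD, cut at about 130% in these data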;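 note: 0% = background luminescence of wells with medium and substrate only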
#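 Material: human U3A cells carrying STAT3-luciferase construct. Measured by: reporter luminescence signal. Timing: compound 1 h, then IL-6 6 h at 37 °C.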
# STAT1 blocker: STAT1 signaling inhibitors, primary screen, cell-based, HTS, luciferase reporter. NIH 3T3 STAT1-luciferase reporter, IFN-gamma, luminescence. inhibition, % at 5.5 µM. 0.35% of 200,000 active. AID 920, 2007;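 active = inhibition above a set limit, the mean inhibition across all tested compounds plus 3 SD, cut at about 34% in these data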;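 note: 0% = IFN-gamma with DMSO and 100% = IFN-gamma with 300 µM nifuroxazide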
# STAT3 blocker: IL-6 driven STAT3 reporter inhibitors, primary screen, U3A cells, luciferase, luminescence, MLSCN library; inhibition, % at 5.5 µM; IL-6 STAT3-luciferase reporter; host cell line lacks STAT1; 0.89% of 190,000 active;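 active = inhibition above the mean inhibition across all screened compounds plus 3 SD, cut at about 44% in these data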;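 note: 0% = DMSO only wells and 100% = 100 µM nifuroxazide control wells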
# NF-kB expr up: activators of NF-kB expression in neurons, primary screen, cell-based, HTS. fold change at 12.5 µM. human neuronal cells, NF-kB reporter expression; active compounds read high. 1.6% of 190,000 active; in the data active = fold change above about 3.3
# APP 5'UTR act: activators of APP 5'UTR luciferase reporter, primary screen, SH-SY5Y cells; SH-SY5Y APP 5'UTR luciferase reporter, luminescence; zero percent = DMSO vehicle wells; activation, % at 2 µM; 1% of 190,000 active;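 active = activation above a set limit, based on mean plus 3 SD of controls, cut at about 140% in these data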
# Starred values were filed as active, the others as inactive; x = no result given.
SMILES,STAT1 act,STAT3 activator,STAT1 blocker,STAT3 blocker,NF-kB expr up,APP 5'UTR act
COc1ccc(NC(=O)C(OC)c2ccccc2)cc1Cl (centres undefined),102,96,-3,7,1.1,5
O=S(=O)(c1ccc2c(c1)OCCO2)N1CCN(c2nc(-c3cccnc3)nc3ccccc23)CC1,102,101,-5,4,0.72,-8
CN1C(=C2C(=O)OC(C)(C)OC2=O)Sc2ccccc21,130*,95,-33,9,1.6,30
CC1(C(=O)OCC(=O)c2c[nH]c3ccccc23)CC1(Cl)Cl (centres undefined),138*,115,-41,-20,2.3,145*
COC(=O)c1cc(Cl)cc(Cl)c1OS(=O)(=O)N(C)C,99,110,0,-4,1.1,-7
Cc1cc(C(=O)CSc2nnnn2C)c(C)n1-c1ccc2c(c1)OCCO2,138*,118,-41,-15,2.2,33
CCc1nnc(NS(=O)(=O)c2ccc(N/C=C/C(=O)c3ccc(OC)cc3)cc2)s1,136*,100,-41,5,1.1,6
COc1cccc(/C=N/N2CCN(c3ccccc3OC)CC2)c1,135*,88,-35,22,1.9,32
Cc1[nH]n(C(N)=S)c(=O)c1N=Nc1cc(-c2ccc(Br)cc2)[nH]n1,106,96,-8,7,1.1,3
CCOc1ccc(-c2cc(C(=O)OC)[nH]n2)cc1,142*,100,-44,1,2.7,58
Cc1ccc(C)c(NC(=O)C2CC(O)CN2C(=O)OCc2ccccc2)c1 (centres undefined),95,102,6,2,1.1,11
O=C(Nc1ccc2c(c1)OCO2)Nc1cnccn1,118,90,-19,16,1.8,20
COc1cccc(Nc2nc(-c3ccc4c(c3)OCCO4)cs2)c1,148*,110,-53,-9,2.9,162*
CCOc1cc(C2c3c(n[nH]c3C)C(=O)N2c2ccc(C)cc2)ccc1O (centres undefined),98,97,2,8,1.1,7
Cc1ccc(CNC(=S)N2CCOCC2)cc1,92,103,7,4,1.1,25
Cc1nn(-c2ccc(Cl)cc2)c(=O)c2ccccc12,128,134*,-33,-31,2.7,62
CCN(CC)c1ncnc2c1ncn2Cc1c(Cl)cccc1Cl,99,98,1,5,0.99,-2
COc1cccc(NC(=O)Nc2cc(C)ccc2F)c1,118,94,-20,12,1.5,42
Cc1c(OCc2ccc([N+](=O)[O-])cc2)ccc2c3c(c(=O)oc12)CCC3,108,105,-6,-9,0.87,192*
CC(=O)c1ccc(OCC(=O)c2cc(C)n(-c3ccc4c(c3)OCO4)c2C)cc1,92,87,9,16,0.73,0
O=C(Nc1nc2ccccc2[nH]1)C1CCCC1,136*,107,-44,-4,0.93,89
CNc1ncc(C(=O)c2ccc(Cl)cc2)s1,114,93,-16,10,4*,97
COc1ccc(C(=O)N/N=C/c2sc(N3CCOCC3)nc2-c2ccccc2)cc1OC,84,85,15,21,0.53,9
COc1ccccc1/C=C(/C(=O)OCC(=O)Nc1ccccc1C)c1ccccc1,87,108,14,-14,1.1,10
O=C(NC(=O)c1ccccc1)NC1(C(F)(F)F)OCCO1,135*,119,-39,-16,4.2*,97
SMILES,STAT1 act,STAT3 activator,STAT1 blocker,STAT3 blocker,NF-kB expr up,APP 5'UTR act
Cc1cc(-c2ccc(N3CCOCC3)cc2)nc2ccccc12,130*,112,-33,-15,2.9,90
Cc1ccc(CSc2nnc(-c3ccco3)o2)cc1,125,106,-27,-6,3.9*,53
Cc1ccc(NCc2ccc(O)c3ncccc23)cc1C,103,135*,-5,-39,0.99,15
Cc1ccc(-n2c(C)nn(CCOc3ccccc3)c2=O)cc1,134*,110,-40,-7,2.2,58
O=C(O)c1cccc(COc2ccccc2Cl)c1,x,x,x,x,15*,x
NC(=O)c1cccnc1Nc1ccccc1F,97,104,3,-2,1.4,-7
CC(=O)Nc1ccccc1NC(=O)C/C(C)=N/NC(=O)c1ccccn1,131*,101,-36,2,1.4,104
